Hits are enriched below; roughly 3.1% of the tested compounds scored in any of these assays.
OX1R antag-1: OX1R (HCRTR1) antagonists, primary screen, fluorescence, CHO/OX1R cells, Fluo-8 calcium, orexin A. Orexin/Hypocretin receptor type 1 (Homo sapiens), O43613. Fluo-8 calcium fluorescence. inhibition, % at 5 µM. 330,000 tested, 0.43% active. AID 434989, 2010;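 active = inhibition above its plate's threshold, mean inhibition of all tested compounds on the plate plus 3 SD, cut at about 37% in these data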;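 also: 0% = orexin A challenge wells and 100% = SB-334867-A antagonist wells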
Target sequence (O43613 whole entry, looked up): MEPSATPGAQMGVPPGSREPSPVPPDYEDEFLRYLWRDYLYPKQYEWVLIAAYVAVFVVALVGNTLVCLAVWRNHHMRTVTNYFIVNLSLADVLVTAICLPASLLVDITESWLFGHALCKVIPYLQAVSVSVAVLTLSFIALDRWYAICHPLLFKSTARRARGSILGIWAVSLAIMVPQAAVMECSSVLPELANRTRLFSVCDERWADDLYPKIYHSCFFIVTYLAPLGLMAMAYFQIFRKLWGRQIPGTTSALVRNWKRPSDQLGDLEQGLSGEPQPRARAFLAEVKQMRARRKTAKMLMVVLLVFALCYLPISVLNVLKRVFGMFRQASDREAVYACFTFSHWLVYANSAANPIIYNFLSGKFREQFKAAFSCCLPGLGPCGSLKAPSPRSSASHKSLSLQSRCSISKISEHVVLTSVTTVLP
OX1R antag-2: antagonists of human orexin 1 receptor (OX1R) | Orexin/Hypocretin receptor type 1 (Homo sapiens), O43613 | OX1R-expressing cells, FRET antagonist read-out | inhibition, % at 6.6 µM | 330,000 tested, 1.8% active; in the data active = inhibition mostly above about 38%, no sharp cut-off; inactive = mostly below about 40%;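 also: 0% = agonist challenge alone and 100% = reference antagonist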
GPR7 antag: GPR7 receptor antagonists, primary screen, cell-based, fluorescence, single concentration | AID 1861, 2009 | inhibition, % at 4.4 µM | 290,000 tested, 1.1% active | Neuropeptides B/W receptor type 1 (Homo sapiens), P48145 | GPR7-expressing cells, fluorescence antagonist assay; in the data active = inhibition above about 16%, passing the limit was not always enough;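 also: cells stimulated with the agonist NPW; 0% = agonist with vehicle and 100% = vehicle without agonist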
CHO parental Ca: ATP-evoked calcium signal inhibitors, parental CHO, primary screen, counter-screen for OX1R antagonist project, cell-based, fluorescence, Fluo-8 calcium dye; parental CHO-K1, ATP-induced calcium, Fluo-8 fluorescence; inhibition, % at 5.6 µM; 330,000 tested, 0.63% active; AID 463079, 2010;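 active = inhibition above that plate's mean sample inhibition plus 3 SD, cut at about 26% in these data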;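 also: 0% = ATP-challenged DMSO wells and 100% = DMSO wells without ATP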
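material = parental CHO cells | also added = ATP as calcium-mobilizing challenge | dosing = single point at 5.6 µM | detection = intracellular calcium via Fluo-8 no-wash fluorescent dye | read-out = % inhibition | benchmarks = low control ATP plus DMSO, high control DMSO only | repeats = one well per compound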
GalR3 antagonist: GalR3 antagonists in HEK293 cells, primary screen, cell-based, fluorescence readout; HEK293 GalR3-CNG cAMP membrane potential fluorescence; galR3 body fused to GalR1 C-terminus; inhibition, % at 3 µM; 360,000 tested, 0.44% active;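 active = inhibition above the screen-wide average plus 3 SD, cut at about 13% in these data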;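 also: forskolin and galanin both at EC90 stimulate the cells; cAMP rise reported by CNG channel membrane potential dye signal; 0% = forskolin plus galanin with DMSO and 100% = forskolin alone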
* = called active by the depositor.

CCN(Cc1ccccc1)C(=O)Cn1c(=O)n(CC(=O)NCc2ccco2)c(=O)c2sccc21 was read as OX1R antag-1 -1, OX1R antag-2 52*, GPR7 antag 3, CHO parental Ca -4 and GalR3 antagonist -5.
Screening COc1cc2c(cc1OC)CN(C(=O)CNS(=O)(=O)c1ccc(C)c(C)c1)CC2 returned OX1R antag-1 -23, OX1R antag-2 20, GPR7 antag -6, CHO parental Ca -17 and GalR3 antagonist -4.
For O=C(O)CCCN1C(=O)c2cccc3cccc(c23)C1=O the results were OX1R antag-1 -4, OX1R antag-2 46, GPR7 antag -6, CHO parental Ca -4 and GalR3 antagonist -8.
`O=C(O)c1cccc(S(=O)(=O)Nc2cccc(S(=O)(=O)N3CCCC3)c2)c1` gave OX1R antag-1 -1, OX1R antag-2 6, CHO parental Ca -18 and GalR3 antagonist -2.
CO[C@@H]1[C@H](O)CC[C@]2(O)CN(c3ccccc3)[C@](C)([C@H](O)CC=C(C)C)[C@@H]12 was read as GalR3 antagonist -1.
NS(=O)(=O)c1ccc(NC(=O)COC(=O)c2ccc([N+](=O)[O-])s2)cc1 was read as OX1R antag-1 8, OX1R antag-2 37, GPR7 antag -5, CHO parental Ca -1 and GalR3 antagonist -4.
For COC(=O)c1cc(NC(=O)Nc2ccccc2)ccc1Cl the results were OX1R antag-1 31, OX1R antag-2 38, GPR7 antag -12, CHO parental Ca 49* and GalR3 antagonist -6.
For CSc1ccc(S(=O)(=O)NCC(=O)OC(C)C(=O)NCc2ccccc2)cc1[N+](=O)[O-] (stereo not given) the results were OX1R antag-1 -20, OX1R antag-2 67*, CHO parental Ca 9 and GalR3 antagonist -7.
O=C1/C(=C\c2ccc(O)cc2)SC(=S)N1c1cccnc1 was read as OX1R antag-1 23, OX1R antag-2 12, GPR7 antag 0, CHO parental Ca 58* and GalR3 antagonist -4.
Screening CCN(CC)C(=O)c1ccc(/C=C/c2c[nH]c3ccccc23)[n+](C)c1 returned OX1R antag-1 -1, OX1R antag-2 47, GPR7 antag 2, CHO parental Ca 2 and GalR3 antagonist -2.
Screening O=C(C[C@@H]1C[C@@H]2c3cc(NC(=O)c4ccc5c(c4)OCO5)ccc3O[C@@H]2[C@@H](CO)O1)NCc1cccnc1 returned GalR3 antagonist -3.
`CCN(CC)C(=O)Cn1cc(C(=O)C(=O)NCCc2c[nH]c3ccccc23)c2ccccc21` gave OX1R antag-1 6, OX1R antag-2 46*, GPR7 antag 0, CHO parental Ca -6 and GalR3 antagonist -6.
For Nc1ccc(CNC(=O)c2cc3cc(Cl)ccc3nc2N)cc1 the results were GalR3 antagonist -3.
O=C(NCCCn1ccnc1)c1ccc(OCC(F)(F)F)cc1 was read as OX1R antag-1 -7, OX1R antag-2 0, GPR7 antag -13, CHO parental Ca -1 and GalR3 antagonist -8.
`CCc1nnc(N/N=C\c2ccc(OC(C)=O)c(OC)c2)n1N` gave OX1R antag-1 -5, OX1R antag-2 44*, GPR7 antag -5, CHO parental Ca -14 and GalR3 antagonist -9.
CC(=O)N1c2ccc(S(=O)(=O)N3CCC(C(=O)N4CCN(c5cc(Cl)ccc5C)CC4)CC3)cc2CC1C (stereo not given) was read as OX1R antag-1 38, OX1R antag-2 10, GPR7 antag -13, CHO parental Ca 43* and GalR3 antagonist -6.
For O=C(COC(=O)Cc1ccccc1F)NNC(=O)c1ccc([N+](=O)[O-])cc1 the results were OX1R antag-1 -1, OX1R antag-2 63*, CHO parental Ca -8 and GalR3 antagonist 3.
`CC1(C)C2CCC1(C)C(OCC[N+](C)(C)CC(=O)OC1CCCCC1)C2` (stereo not given) gave OX1R antag-1 -18, OX1R antag-2 6, GPR7 antag 20*, CHO parental Ca -4 and GalR3 antagonist 0.
Cc1nccc(-c2ccc3c(c2)OCO3)n1 was read as OX1R antag-1 -13, OX1R antag-2 17, GPR7 antag -3, CHO parental Ca 12 and GalR3 antagonist 5.
`CCOC(=O)/C(C#N)=C1/C=C(C)NC(c2ccccc2O)=N1` gave OX1R antag-1 25, OX1R antag-2 40*, GPR7 antag -19, CHO parental Ca -3 and GalR3 antagonist -8.
COc1ccccc1N(CC(=O)NCCSc1ccccn1)S(=O)(=O)c1ccccc1 was read as OX1R antag-1 -15, OX1R antag-2 51*, GPR7 antag -11, CHO parental Ca -27 and GalR3 antagonist -5.
`COc1ccc(C(=O)c2ccc(N(C)C)cc2)c(OC)c1` gave OX1R antag-1 -10, OX1R antag-2 7, GPR7 antag 14, CHO parental Ca -18 and GalR3 antagonist -9.
Screening Nc1[nH]c(C(=O)c2ccc(Br)cc2)c(-c2ccccc2)c1C(=O)NCCc1c[nH]c2ccccc12 returned GalR3 antagonist -7.
CCCn1c(=N)c(C#N)cc2c(=O)n3ccccc3nc21 was read as OX1R antag-1 9, OX1R antag-2 47*, GPR7 antag -10, CHO parental Ca -2 and GalR3 antagonist -7.
CCCc1cc(=O)[nH]c(SCC(=O)N2c3ccccc3NC(=O)C2(C)C)n1 was read as OX1R antag-1 -2, OX1R antag-2 1, CHO parental Ca -5 and GalR3 antagonist 4.
`N#Cc1cccc(NC(=O)Cn2cnc(S(=O)(=O)N3CCOCC3)c2)c1` gave OX1R antag-1 -11, OX1R antag-2 2, GPR7 antag -2 and CHO parental Ca 13.
`CCN1C(=O)c2c(C)nc3ccccc3c2C1=O` gave OX1R antag-1 -20, OX1R antag-2 39*, GPR7 antag -9 and CHO parental Ca -14.
Cc1ccccc1CSc1nnc(-c2cccs2)n1Cc1ccco1 was read as OX1R antag-1 8, OX1R antag-2 69*, GPR7 antag 11, CHO parental Ca -37 and GalR3 antagonist -7.
COC(=O)c1cc(C(=O)OCC(=O)NNC(=O)c2cccs2)cc([N+](=O)[O-])c1 was read as OX1R antag-1 -17, OX1R antag-2 60*, CHO parental Ca -9 and GalR3 antagonist -3.
`CCn1c(SCC(=O)Nc2ccc(Br)cn2)nnc1C1CC1` gave OX1R antag-1 -12, OX1R antag-2 13, GPR7 antag -16, CHO parental Ca -11 and GalR3 antagonist 1.
`CN(C)S(=O)(=O)c1cccc(N=C2SCCN2Cc2ccccc2)c1` gave OX1R antag-1 -1, OX1R antag-2 30, GPR7 antag -15, CHO parental Ca 40* and GalR3 antagonist -5.
